Measured values from article PMC11164214 (International Journal of Nanomedicine, 2024).
One block for each compound: values may come before it.

How the values were obtained:
[1] = In vitro release assay; type: physicochemical; details: 37°C
Outline: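 Dynamic dialysis, bag MWCO 8–14 kDa. Liposomal DHA, or DHA dispersed in 0.5% w/v carboxymethyl cellulose sodium as control. Incubated in SGF (pH 1.2) for 2 h, then SIF (pH 6.8) for 22 h, at 37 ± 0.5°C with shaking at 150 rpm. Medium sampled at 0.5–24 h and replaced with fresh medium. DHA measured by UV‒Vis after treatment in 2% NaOH:ethanol (4:1, v/v) at 60°C for 30 min; absorbance at 238 nm.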

[2] = Intestinal lymphatic transport inhibition study; type: in vivo, rats; details: CHX 3.0 mg/kg i.p. 1 h before, oral 10 mg/kg DHA
Outline: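 Male Sprague-Dawley rats (200 ± 20 g) given cycloheximide 3.0 mg/kg i.p. to block chylomicron secretion. One hour later, oral DHA suspension or liposomal DHA at 10 mg/kg DHA equivalent. Plasma DHA quantified by validated HPLC‒MS/MS after ether extraction, with artemisinin as internal standard. Means ± SD, n = 4.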

[3] = Biodistribution in mesenteric lymph nodes after oral administration; type: in vivo, mice
Outline: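 Male ICR mice (20 ± 2 g), acclimatised 1 week. Single oral dose of 4 mg/kg DiR as free-dye solution or liposomes (dye at 8% w/w in lipid). Mice killed at 1, 2, 4 and 6 h; intestinal tracts and MLNs excised for ex vivo fluorescence imaging (means ± SD, n = 3). Dil formulations given orally at 4 mg/kg; MLNs examined by CLSM at 4 h.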

cumulative release rate of DHA at 12 h ([1]; SGF 2 h then SIF): 94.29%
DHA released during the first 2 h in SGF ([1]; SGF pH 1.2, 2 h): more than 65%
decrease of AUC0~8 of DHA in CHX pretreated rats [2]: little influence
decrease of Cmax of DHA in CHX pretreated rats [2]: little influence
SMILES: C[C@H]1[C@@H](O)O[C@@H]2O[C@@]3(C)CC[C@H]4[C@H](C)CC[C@@H]1[C@@]24OO3 [DHA, Dihydroartemisinin]

accumulation / fluorescence signal in the MLNs (ex vivo imaging) ([3]; oral 4 mg/kg DiR): rare fluorescence signal
SMILES: CCCCCCCCCCCCCCCCCCN1/C(=C/C=C/C=C/C=C/C2=[N+](CCCCCCCCCCCCCCCCCC)c3ccccc3C2(C)C)C(C)(C)c2ccccc21.[I-] [free DiR, 1,1’-dioctadecyl-3,3,3’,3’-tetramethylindotricarbocyaine iodide]

red fluorescence signal in the MLNs (CLSM) ([3]; oral 4 mg/kg Dil, 4 h): negligible
SMILES: CCCCCCCCCCCCCCCCCCN1/C(=C/C=C/C2=[N+](CCCCCCCCCCCCCCCCCC)c3ccccc3C2(C)C)C(C)(C)c2ccccc21.[O-][Cl+3]([O-])([O-])[O-] [free Dil, 1,1’-Dioctadecyl-3,3,3’,3’-tetramethylindocarbocyanine perchlorate]
